This is a sample that favours compounds with a hit; in the whole collection about 1.7% have one here.
LMPTP block – LMPTP (human) inhibition | P24666 | recombinant LMPTP-A, OMFP fluorogenic substrate, fluorescence intensity | inhibition, % at 20 µM | actives 0.22% (n = 360,000) | AID 651560;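 active = compounds that cut the enzyme signal by at least half of the control window in the single-dose screen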
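Test system – LMPTP-A phosphatase enzyme · Quantity – 0.625 nM LMPTP-A final · Reagent – OMFP substrate, 400 µM final · Dosing – one test concentration per compound, 20 µM, with 3% DMSO overall · Timing – 50 min enzyme reaction at room temperature, protected from light · Detection – fluorescence intensity · Controls – substrate-only low control, DMSO enzyme-plus-substrate high control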
DNMT1 block – inhibitors of human DNMT1 | DNMT1 molecular beacon, Hinp1I cleavage, fluorescence | actives 0.83% (n = 360,000) | inhibition (reported as % activation of signal), % at 10 µM | AID 588458; in the data active = inhibition above about 50%
STEP inh – STEP (human) phosphatase inhibition; P54829; recombinant STEP, OMFP fluorogenic substrate, fluorescence; inhibition, % at 20 µM; actives 0.25% (n = 360,000);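 active = inhibition at 20 µM, scaled per plate between control wells, above about 37%, limit read from the data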
Target sequence (P54829 whole entry, looked up): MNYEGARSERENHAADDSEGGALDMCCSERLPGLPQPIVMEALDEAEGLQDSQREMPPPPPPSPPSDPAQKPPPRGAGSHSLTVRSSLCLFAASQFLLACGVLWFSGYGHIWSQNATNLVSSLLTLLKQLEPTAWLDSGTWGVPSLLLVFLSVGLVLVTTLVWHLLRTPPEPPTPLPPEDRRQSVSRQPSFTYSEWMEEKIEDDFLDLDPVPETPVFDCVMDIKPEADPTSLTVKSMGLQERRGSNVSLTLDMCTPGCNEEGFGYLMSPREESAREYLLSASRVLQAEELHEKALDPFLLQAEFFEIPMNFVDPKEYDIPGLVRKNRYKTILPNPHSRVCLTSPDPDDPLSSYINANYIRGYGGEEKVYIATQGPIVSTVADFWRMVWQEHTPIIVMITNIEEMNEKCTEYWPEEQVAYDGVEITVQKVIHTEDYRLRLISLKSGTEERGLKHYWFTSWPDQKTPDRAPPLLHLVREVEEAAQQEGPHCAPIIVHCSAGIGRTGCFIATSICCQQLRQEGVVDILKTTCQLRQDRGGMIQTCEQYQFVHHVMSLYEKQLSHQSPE
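System: isolated STEP enzyme; schedule: 20 min enzyme reaction at room temperature, protected from light; medium: Bis-Tris buffer pH 6.0, 2.5 mM DTT, 0.005% Tween 20; signal: fluorescence, 480/540 nm; dosing: single compound dose of 20 µM, 1% DMSO final; also added: OMFP substrate, 25 µM final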
SUMO1 PPI mod – SUMO1-SIM interaction modulation. P63165. SUMO1 binding to a labelled peptide, TR-FRET, 1 h. inhibition, % at 20 µM. actives 0.33% (n = 360,000). AID 602429; in the data active = inhibition above about 37%
Target sequence (P63165 whole entry, looked up): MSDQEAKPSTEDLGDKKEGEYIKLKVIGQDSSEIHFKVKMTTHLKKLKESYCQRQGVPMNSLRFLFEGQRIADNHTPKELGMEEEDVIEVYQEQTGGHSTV
Scp-1 inhibitor – inhibitors of human Scp-1 phosphatase | Recombinant Scp1, phosphopeptide, malachite green phosphate absorbance | Q9GZU7 | actives 0.88% (n = 340,000) | inhibition, % at 20 µM;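 active = inhibition above about 50% at 20 µM, limit read from the data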
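Material – SCP-1 phosphatase catalytic domain, residues 76-261 · Buffer or medium – Acidic Tris acetate buffer with magnesium and detergent · Also added – Phospho 17-mer peptide substrate · Compound – single 20 µM dose, 1% DMSO · Times – 45 min room-temperature reaction, 5 min colour, 30 min stabiliser · Technique – Phosphate-binding colour reagent, absorbance read at 630 nm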
Large screens that a line does not name were inactive; ! = not active in a repeat.

COc1cccc(CNC(=O)C2CCN(S(=O)(=O)N3CCC(C)CC3)CC2)c1	none
Cc1ccc(-c2nnc(-c3ccc4c(c3)OCO4)o2)cc1	SUMO1 PPI mod 68
CCOC(=O)c1sc2nc(CSc3ccccc3Cl)[nH]c(=O)c2c1C	none
O=C(Nc1ccc2c(c1)OCO2)c1c[nH]c(=O)n(-c2ccc(F)cc2)c1=O	none
CCN1C(=O)/C(=C\c2cn(-c3ccccc3)nc2-c2cccnc2)SC1=S	DNMT1 block 53
C/C(=N\NC(=O)c1ccc(NS(=O)(=O)c2cccs2)cc1)c1ccc(C(C)(C)C)cc1	none
Cc1ccc(Cn2c(CCNc3nc(-c4ccc(C)cc4)cs3)nc3cc(C(=O)NCCCO)ccc32)cc1	SUMO1 PPI mod 52
CCCC(C(=O)NCc1ccc(OC)cc1)N(Cc1ccco1)C(=O)c1snc(C(N)=O)c1N (stereo not drawn)	SUMO1 PPI mod 51
NS(=O)(=O)c1cc(C(=O)NC2CCSc3ccccc32)ccc1Cl (stereo not drawn)	LMPTP block 71, DNMT1 block 84, STEP inh 100, SUMO1 PPI mod 121, Scp-1 inhibitor 94
O=C(CCN1C(=O)/C(=C/c2ccccc2Cl)SC1=S)NC1C=CS(=O)(=O)C1 (stereo not drawn)	DNMT1 block 54
Cn1c(CC(=O)NNC(=O)c2ccc(F)cc2Cl)nc2ccccc21	SUMO1 PPI mod 43.5
COc1ccc(C(C)(O)c2nc(-c3ccoc3)cs2)cc1 (stereo not drawn)	none (no result: Scp-1 inhibitor)
Cc1ccc(-n2sc3ccccc3c2=O)cc1S(=O)(=O)N1CCCCC1	Scp-1 inhibitor 97
CSc1ccc(C2=C/C(=C3/SC(=S)NC3=O)c3ccccc3O2)cc1	DNMT1 block 70
CN(C)CCNc1ccc2nnn3c4ccc(O)cc4c(=O)c1c23	DNMT1 block 52.6
COc1cc(/C=C2\CCc3c2nc2ccccc2c3C(=O)O)cc(OC)c1OC	DNMT1 block 97, STEP inh 42, SUMO1 PPI mod 48, Scp-1 inhibitor 71
NS(=O)(=O)c1ccc(NC(=O)CCC(=O)O)cc1	none (no result: Scp-1 inhibitor)
COc1ccccc1C(=O)Nc1ccccc1N1CCN(C(=O)c2ccc(Cl)cc2)CC1	none
O=c1oc2c(O)c(O)cc3c(=O)oc4c(O)c(O)cc1c4c23	LMPTP block 86, DNMT1 block 88, STEP inh 99, SUMO1 PPI mod 94, Scp-1 inhibitor 96
CCOC(=O)c1nc2ccc(C)cc2c2c1C1CC(c3c(Cl)cccc31)N2C(=O)OCc1ccccc1 (stereo not drawn)	none (no result: Scp-1 inhibitor)
O=C1C=C(N2CCOCC2)c2ccccc2C1=O	DNMT1 block 82, SUMO1 PPI mod 40
COc1ccc(NS(=O)(=O)c2ccc(O)c(NS(=O)(=O)c3ccc(NC(C)=O)cc3)c2)cc1	none
O=C(O)c1ccccc1C(=O)NCC(O)COCC1CC=CCC1 (stereo not drawn)	none
Cc1ccc(C(=O)NCCC(=O)N2CCC3(CC2)NCCc2[nH]cnc23)cc1C	none
COc1ccc(C(=O)c2ccc(OC)c(OC)c2)cc1OC	none
CN(C)S(=O)(=O)c1cccc(-n2sc3ccccc3c2=O)c1	Scp-1 inhibitor 99
CCCCCC(=O)Nc1nc(C)c(-c2csc(Nc3cc(Cl)ccc3C)n2)s1	SUMO1 PPI mod 81
Cc1nnc2c(NCC(C)c3ccccc3)nc3ccccc3n12 (stereo not drawn)	SUMO1 PPI mod 48
Nc1ccc2c(c1Cl)C(=O)c1ccc(N)c(Cl)c1C2=O	LMPTP block 82.3, DNMT1 block 80.8, STEP inh 98.6, SUMO1 PPI mod 109.3, Scp-1 inhibitor 89.7
Cc1cc2c([nH]c3ccccc32)c(C)n1	none
Cc1nc([N+](=O)[O-])cn1CC(=O)c1ccc(OC(F)(F)F)cc1	none
Cc1ccccc1-c1cc2nc(C)c(Cl)c(=O)n2[nH]1	none
Cc1ccc(NC(=O)CSc2nc3ccccc3c3nc(CCc4c(C)n[nH]c4C)nn23)cc1F	SUMO1 PPI mod 43
CN(C(=S)NC(=O)c1ccc(Cl)cc1)C1CCCCC1	LMPTP block 72, Scp-1 inhibitor 70
O=C(O)c1cccc2cccc(-c3c4ccc(=O)c(O)c-4oc4c(O)c(O)ccc34)c12	LMPTP block 94.6, DNMT1 block 69.6, STEP inh 99.2, SUMO1 PPI mod 118.7, Scp-1 inhibitor 103.8
O=C1C=C(N2CCOCC2)c2cccc3cccc1c23	none (no result: Scp-1 inhibitor)
CC1=C(C(=O)N(C(C)C)C(C)C)CC(CC(=O)NC2CC2)C(=O)N1CCC1=CCCCC1 (stereo not drawn)	none (no result: Scp-1 inhibitor)
Cc1nc2cc(-c3ccsc3-n3c(C)ccc3C)[nH]n2c(=O)c1Cl	SUMO1 PPI mod 41
O=C1CCN2C=Nc3cccc4ccc1c2c34	DNMT1 block 76
Oc1cc2c(cc1O)C1c3ccc(O)c(O)c3OCC1(O)C2 (stereo not drawn)	Scp-1 inhibitor 60.9
CCc1cccc(NC(=O)c2ccc(CNc3c(N4CCCC4)c(=O)c3=O)cc2)c1	SUMO1 PPI mod 49
Cn1nc(C(F)(F)F)cc1-c1ccc(S(N)(=O)=O)s1	none
O=c1[nH]c(Nc2ccccc2Cl)cc2ccccc12	DNMT1 block 85.4
CC(C)(C)N1C(=O)c2ccc(C(=O)O)cc2C1=O	none
Cc1ccc(-c2nn3c(C)nnc3s2)cc1NC(=O)c1ccc(-c2ccc(Cl)cc2Cl)o1	DNMT1 block 66, STEP inh 93
O=C(N/N=C/c1cccc(OC(=O)c2ccc3c(c2)OCO3)c1)c1cncc(Br)c1	none
O=C(NC(=S)Nc1ccc(-c2ccc(CO)o2)cc1)c1cccs1	LMPTP block 52, DNMT1 block 77
COCCCNc1cc(C)nc2ccccc12	none
Cc1ccc(S(=O)(=O)N(CCC(=O)NCc2ccc(S(N)(=O)=O)cc2)c2ccccc2)cc1	none
Cc1noc(C)c1NC(=O)N(C)C[C@H]1Oc2ccc(NC(=O)c3ccncc3)cc2C(=O)N([C@H](C)CO)C[C@@H]1C	Scp-1 inhibitor 68
COc1ccc(-n2[nH]c3c(cnc4ccccc43)c2=O)cc1	none (no result: Scp-1 inhibitor)
COc1ccc(Br)cc1C1CC(=O)N2CN(Cc3ccccc3)CSC2=C1C#N (stereo not drawn)	STEP inh 46
COc1ccc(OCc2cc(C(=O)NCc3cccc(C)n3)no2)c(Cl)c1	none
COc1ccc(/C=N/n2c(COc3ccccc3)n[nH]c2=S)cc1OC	none
Cc1nn(C(C)C(=O)NC2C(=O)N3C(C(=O)O)=C(CSc4nnnn4C)CSC23)cc1Cl (stereo not drawn)	none
COc1ccc(OC)c(-c2csc(NC(=O)Cn3[nH]c(=O)c4ccccc4c3=O)n2)c1	SUMO1 PPI mod 64.0
NC(=O)c1c(NC(=O)Cn2nc(C(=O)O)c3ccccc3c2=O)sc2c1CCCC2	none
CCCc1nc(SCC(=O)c2ccc(F)cc2)c2ccccc2n1	none
O=C(COC(=O)c1ccccc1OC(F)F)Nc1ccc2[nH]c(=O)[nH]c2c1	SUMO1 PPI mod 40
Cc1cc(N2CCN(C(=O)c3[nH]c(C(F)(F)F)nc3-c3ccccc3)CC2)c2ccccc2n1	none (no result: Scp-1 inhibitor)

Screening data: PubChem BioAssay, Sanford-Burnham Center for Chemical Genomics
